Assay outcomes: PubChem, several laboratories
CSC inhib = cancer stem cell viability inhibitors, primary screen, luminescence; cancer stem cell-like cells viability; inhibition, % at 7.5 µM; hit rate 1.1% among 300,000; in the data active = inhibition above about 75%; inconclusive = no clear call, values can overlap the other calls; tested in HMLE shEcad cells
Mdm2 MdmX PPI = inhibitors of human Mdm2-MdmX association, primary screen, cell-based, luminescence, split luciferase, SaOS-2, uHTS. Protein Mdm4 (Homo sapiens) + E3 ubiquitin-protein ligase Mdm2 (Homo sapiens), …. SaOS-2 split-luciferase Mdm2/MdmX complementation. inhibition, % at 8 µM. hit rate 3% among 330,000. AID 485346, 2010;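 active = inhibition of at least 50% at 8 µM in the primary screen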
Target sequence (O15151 whole entry, looked up): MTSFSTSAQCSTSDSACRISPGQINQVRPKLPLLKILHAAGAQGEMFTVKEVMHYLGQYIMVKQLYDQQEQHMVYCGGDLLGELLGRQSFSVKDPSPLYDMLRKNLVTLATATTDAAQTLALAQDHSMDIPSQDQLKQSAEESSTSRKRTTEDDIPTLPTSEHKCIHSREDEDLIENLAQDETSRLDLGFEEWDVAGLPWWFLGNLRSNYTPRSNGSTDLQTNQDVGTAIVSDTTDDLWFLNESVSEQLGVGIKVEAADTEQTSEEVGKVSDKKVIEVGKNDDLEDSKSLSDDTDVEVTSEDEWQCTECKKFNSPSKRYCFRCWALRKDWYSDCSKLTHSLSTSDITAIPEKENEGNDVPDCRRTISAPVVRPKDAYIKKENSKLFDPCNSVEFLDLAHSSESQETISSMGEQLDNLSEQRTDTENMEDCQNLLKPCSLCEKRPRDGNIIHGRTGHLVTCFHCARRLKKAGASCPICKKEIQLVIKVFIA
Target sequence (Q00987 whole entry, looked up): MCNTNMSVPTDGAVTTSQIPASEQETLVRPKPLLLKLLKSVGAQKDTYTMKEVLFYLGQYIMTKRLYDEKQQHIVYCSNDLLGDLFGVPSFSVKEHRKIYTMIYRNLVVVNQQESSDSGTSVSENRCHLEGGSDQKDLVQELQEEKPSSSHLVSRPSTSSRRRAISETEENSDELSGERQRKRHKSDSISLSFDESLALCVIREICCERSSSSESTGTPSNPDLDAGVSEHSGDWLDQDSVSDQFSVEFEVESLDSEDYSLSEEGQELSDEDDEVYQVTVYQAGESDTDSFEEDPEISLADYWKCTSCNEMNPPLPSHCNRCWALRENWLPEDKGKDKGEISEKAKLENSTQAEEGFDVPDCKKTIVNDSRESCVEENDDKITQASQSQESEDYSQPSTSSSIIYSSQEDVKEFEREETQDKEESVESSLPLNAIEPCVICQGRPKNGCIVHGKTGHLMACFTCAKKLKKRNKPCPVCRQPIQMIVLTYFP
T cruzi repl = inhibitors of intracellular T. cruzi growth, primary screen, luminescence, NIH3T3 host cells | T. cruzi beta-gal in NIH3T3, 90 h | inhibition, % (no concentration beside the values) | hit rate 1.4% among 300,000 | AID 1885, 2009;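 active = mean inhibition across valid replicates above about 55%, limit read from the data; inconclusive = mean below that limit but half or more replicates reach it; inactive = mean below it, under half of replicates reach it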;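 also: signal also drops with host cell toxicity which is not excluded here; 0% = plate median of DMSO wells and 100% = zero luminescence signal; higher percent means less beta-gal luminescence so fewer parasites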
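Assay system: NIH/3T3 host cells with β-galactosidase reporter T. cruzi; input: 5,000 host fibroblasts per well; compound: single 50 nL compound addition per well in DMSO; timing: ≥90 h infection period, 3 h prior cell attachment; measured by: GalScreen β-gal luminescence, detergent lysis, 60 min; evaluation: percent inhibition of parasite-derived β-gal signal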
aSyn UTR inh = MLPCN primary screen, SNCA 5' untranslated region; alpha-synuclein 5'UTR reporter, inhibitor activity; inhibition, % (tested at 7.5 µM); hit rate 0.82% among 300,000; AID 1813, 2009; in the data active = inhibition above about 60%; inconclusive = no clear call, values can overlap the other calls;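 also: H4 neuroglioblastoma cells stably carrying SNCA 5'UTR luciferase fusion; 0% = DMSO wells and 100% = positive control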
SKKanGAS inh = S. pyogenes SKKanGAS growth inhibitors in kanamycin, primary screen, streptokinase expression inhibitor project, SKKanGAS strain, BacTiter-Glo luminescence | 6 h | inhibition, % at 7.5 µM | hit rate 1.3% among 300,000;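 active = mean replicate score, as percent of positive control median, at least 50; inconclusive = mean below 50 but one replicate at or above 50; inactive = mean and every replicate below 50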;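 also: strain carries kanamycin resistance gene driven by streptokinase promoter and grows in 40 µg/ml kanamycin; loss of luminescence reflects streptokinase promoter inhibition or plain growth inhibition; 0% = median of DMSO wells and 100% = positive control at its reference dose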
Numbers without * were called inactive; ? = inconclusive; . = not tested or not shown. A selection: hits, their analogues and other compounds. The true share with any hit is near 5.4%.

SMILES	CSC inhib	Mdm2 MdmX PPI	T cruzi repl	aSyn UTR inh	SKKanGAS inh
COC(=O)c1sc(N2C(=O)C(O)=C(C(=O)c3ccc(C)o3)C2c2ccc([N+](=O)[O-])cc2)nc1C (centres undefined)	-6.2	4.2	-2.8	-8.3	63.2*
O=C(/C=C/c1ccccc1)Nc1ccc(C(=O)N2CCCCC2)cc1	-6.5	-5.4	-18.2	-1.1	0.8
COC(=O)c1sc(-c2ccc(C(C)(C)C)cc2)cc1NC(=O)CSCC(=O)O	26.7	5.0	-3.4	-16.4	57.3*
CCOCCCNC(=O)CN1C(=O)NC(Cc2c[nH]c3ccccc23)C1=O (centres undefined)	-7.1	-17.3	-4.6	1.0	0.8
Cc1cccc(N2CCN(C(=O)C34CC5CC(CC(C5)C3)C4)CC2)c1C	30.8	11.5	44.6	27.3	83.3*
N=c1c2c(ncn1Cc1ccco1)Oc1cc(O)ccc1C2c1ccccc1 (centres undefined)	9.4	33.4	4.5	5.8	21.4
CCC(Sc1nc2cc3c(cc2c(=O)n1Cc1ccco1)OCO3)C(=O)Nc1cccc(OC)c1 (centres undefined)	14.7	40.5	35.2	17.4	16.4
CC(C)c1cc(-c2cc(-c3ccccc3)on2)nc(NC2CCCC2)n1	85.0*	8.6	10.6	-3.7	28.6
Cc1cccc(-c2cc3nc4c(c(NCc5ccco5)n3n2)CCCC4)c1	116.8*	-70.3	48.5	-92.5	14.7
O=C(/C=C/Nc1ccccc1)c1ccccc1	.	-182.9	-7.1	-33.4	2.9
Cc1cccc(S(=O)(=O)N2CCn3cccc3C2C)c1 (centres undefined)	-12.3	-20.8	.	.	.
CCCc1noc2c1/C(=N\O)CC(c1ccccc1)C2 (centres undefined)	-3.2	-23.5	-3.7	-5.3	3.0
Cc1nnsc1C(=O)NC1CCCc2c1cnn2-c1ccc(C(C)(C)C)cc1 (centres undefined)	30.6	23.3	56.4*	26.1	-1.6
O=C(/C=C/c1ccc(N2CCC(c3ccccc3)=N2)cc1)c1ccccc1	92.4*	-12.5	10.8	-66.8	-5.1
CC1(c2ccc3c(c2)OCO3)NC(=O)N(CC(=O)Nc2ccccc2[N+](=O)[O-])C1=O (centres undefined)	.	21.2	.	.	.
Cc1cc[n+](C(C)C(=O)c2ccc(-c3ccccc3)cc2)cc1 (centres undefined)	3.6	31.8	73.3*	22.6	.
Cc1cccc(-n2c(SCc3ccc([N+](=O)[O-])cc3)nnc2-c2c[nH]c3ccccc23)c1	.	37.3	65.5*	32.7	36.1
O=C(COC(=O)Cc1ccc(Cl)cc1)Nc1c(F)cccc1F	.	-6.0	-8.0	8.8	-4.8
O=c1c(Cl)c(NCc2ccccc2)cnn1C12CC3CC(CC(C3)C1)C2	76.8*	36.0	29.3	8.3	0.5
O=C1/C(=C\c2cccc(O)c2)SC(=S)N1Cc1ccccc1	19.9	22.4	9.0	11.2	7.0
N#CC(C#N)=C(Nc1ccc(F)cc1)SCc1cccc(Br)c1	118.8*	.	-53.3	?	24.6
O=C(NCC1OCCc2ccccc21)c1ccc(NC(=O)c2ccc(Cl)cc2)cc1 (centres undefined)	-11.2	47.3	16.4	79.4*	14.6
O=C(OCC(=O)N1CCc2ccccc21)[C@@H]1CC(O)CN1S(=O)(=O)c1ccc(Cl)cc1 (some centres undefined)	-20.1	33.7	.	.	.
Cc1cccc(-n2c(SCC(=O)NCC3CCCO3)nc3ccccc3c2=O)c1C (centres undefined)	3.5	17.0	.	.	.
C=C(C)COc1ccc(-c2ncncc2Oc2ccc(OC)cc2)c(O)c1	16.2	18.8	.	-9.5	55.3*
SMILES	CSC inhib	Mdm2 MdmX PPI	T cruzi repl	aSyn UTR inh	SKKanGAS inh
C=CCN(CC=C)CCOc1ccc2ccccc2c1	8.1	-2.5	21.0	-16.4	5.3
O=C(CC12CC3CC(CC(C3)C1)C2)NC(=S)Nc1ccc(CN2CCOCC2)cc1	-15.7	39.7	81.6*	-23.4	2.6
CCOC(=O)C1=C(c2ccccc2)Nc2ncnn2C1c1ccc(C(=O)O)cc1 (centres undefined)	-17.1	-48.8	-16.8	-4.3	-1.1
O=C(OCC(=O)N1CCC(Cc2ccccc2)CC1)c1cccnc1Cl	-11.7	-28.2	.	.	.
S=c1[nH]nc(C2CCCCC2)n1/N=C/C(Cl)=C\c1ccccc1	109.3*	42.8	-78.9	-74.5	-3.2
CCOCCn1c(N2CCCC2)nc2c1c(=O)[nH]c(=O)n2C	-9.9	0.1	-1.4	5.9	-0.4
O=C(COc1ncnc2sccc12)NC1CCCCC1	.	-10.4	.	.	.
Cc1ccc(-c2cc(=O)c3ccccc3[nH]2)cc1	26.4	12.5	-15.5	-77.0	5.1
CC(C)CSC1=NSC2=NC(=O)/C(=C\c3coc4ccccc4c3=O)C(=N)N12	34.0	-16.2	-9.5	-15.6	60.8*
COc1ccc(-c2c[n+](CC(=O)N3c4ccccc4Sc4ccccc43)c3n2CCC3)cc1	-14.3	38.3	57.1*	-9.5	-1.1
COc1ccc(-c2nn(CCC(=O)O)cc2/C=C2\SC(N)=NC2=O)cc1OC	-1.6	4.3	-20.9	16.4	0.6
COc1ccccc1C1CC(c2cccc(NS(C)(=O)=O)c2)=NN1S(=O)(=O)c1ccccc1 (centres undefined)	13.3	-7.2	-2.7	23.0	13.5
COc1ccc(-c2c(NC(C)=O)n(C)c3ccccc3c2=O)cc1	-6.8	-5.8	11.5	-0.6	-1.2
Cc1ccc(C)c2nc3sc(C(=O)N4CCCc5ccccc54)c(N)c3cc12	4.7	0.5	65.9*	8.9	-8.7
C=C(C)COc1ccc(-c2[nH]ncc2Oc2cccc(OC)c2)c(O)c1	-9.4	23.8	-4.1	5.6	75.7*
CCOc1ccc(NC(=O)CCC(=O)N/N=C(\C)c2cccs2)cc1	.	27.5	2.2	15.7	-3.2
O=C(NCc1cccnc1)NC1(C(F)(F)F)Oc2ccc(Cl)cc2O1 (centres undefined)	51.8	-21.7	-10.7	-29.8	-1.5
C=C1CCC(OC(C)=O)C2(C)CCC3C(C)C(=O)OC3C12O (centres undefined)	.	29.5	-14.6	-20.9	-1.0
O=C1NCCc2c1[nH]c1ccccc21	.	11.0	8.4	13.0	-7.6
CCC(CC)c1nnc(NC(=O)c2ccc3ccccc3n2)s1	17.3	-195.5	2.1	-85.7	79.4*
CCOc1ccccc1N(C(=O)Nc1ccc(Cl)cc1)C1=NCCS1	83.8*	-8.7	2.3	-18.6	.
CC(C)c1ccc(/C=C/C2=NNC(=O)CC2)cc1	12.4	-49.3	-26.9	87.4*	7.9
COCCNC(=O)NC1(C(F)(F)F)Oc2ccc(Cl)cc2O1 (centres undefined)	75.1*	18.6	-1.3	-59.2	0.1
COc1ccc(CC(=O)Nc2cccc(S(=O)(=O)N3CCCCCC3)c2)cc1OC	9.9	.	-103.2	-2.0	-11.4
O=C(N/N=C\C=C\c1ccc([N+](=O)[O-])o1)c1cccs1	10.2	-14.9	77.6*	-62.5	91.2*
COc1cccc(C2CC(c3cccs3)=NN2C(=O)CSc2nc3c(cnn3-c3ccc(F)cc3)c(=O)[nH]2)c1OC (centres undefined)	118.2*	18.6	-5.9	6.9	57.1*
